Data taken from ChEMBL document CHEMBL4390653, “Potential anti-herpes and cytotoxic action of novel semisynthetic digitoxigenin-derivatives” (Eur J Med Chem, 2019).

Experiments:
[1] = Cytotoxicity against African green monkey Vero cells assessed as reduction in cell viability after 48 hrs by SRB assay; format: cell-based; conditions: chlorocebus sabaeus
How it was run: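 Vero cells in MEM with 10% FBS, seeded at 2.5 × 10^4 cells/well. Exposed to a range of concentrations for 48 h at 37 °C, 5% CO2, then sulforhodamine B total-protein staining. CC50 is the concentration reducing viability by 50% versus untreated controls, from nonlinear regression; mean ± SD of three independent experiments.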

Human alphaherpesvirus 1 [2] = assay: Antiviral activity against acyclovir-sensitive Herpes simplex virus 1 KOS infected in African green monkey Vero cells assessed as inhibition of viral replication after 48 hrs by naphthol blue-black staining-based plaque reduction assay; format: functional, organism-based; conditions: Human alphaherpesvirus 1, strain KOS
How it was run: (§1)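 Vero cells in MEM with 10% FBS, 37 °C, 5% CO2. Confluent monolayers (2.5 × 10^5 cells/well) infected with about 100 PFU for 1 h at 37 °C. Non-cytotoxic concentrations were added after infection. Cells were then PBS-washed and overlaid with MEM plus 1.5% carboxymethylcellulose, with or without compound, for 48 h. Fixed, naphthol blue-black stained, plaques counted under a stereomicroscope. IC50 versus untreated controls by nonlinear regression; mean of three independent experiments.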

[3] = Selectivity index, ratio of Cytotoxicity against African green monkey Vero cells assessed as reduction in cell viability after 48 hrs by SRB assay to Antiviral activity against acyclovir-sensitive Herpes simplex virus 1 KOS infected in African green monkey Vero cells assessed as inhibition of viral replication after 48 hrs by naphthol blue-black staining-based plaque reduction assay; format: toxicity; conditions: Vero cells infected with HSV-1 KOS, read-out: Ratio CC50/IC50
How it was run: (§2)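 Selectivity index = CC50 in Vero cells (SRB, 48 h) divided by plaque-reduction IC50 for the same virus strain.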

Human alphaherpesvirus 1 [4] = assay: Antiviral activity against acyclovir-resistant Herpes simplex virus 1 29-R infected in African green monkey Vero cells assessed as inhibition of viral replication after 48 hrs by naphthol blue-black staining-based plaque reduction assay; format: functional, organism-based; conditions: Human alphaherpesvirus 1, 29-R, Vero, 48 h; read-out: IC50; how it was run: as §1
[5] = Selectivity index, ratio of Cytotoxicity against African green monkey Vero cells assessed as reduction in cell viability after 48 hrs by SRB assay to Antiviral activity against acyclovir-resistant Herpes simplex virus 1 29-R infected in African green monkey Vero cells assessed as inhibition of viral replication after 48 hrs by naphthol blue-black staining-based plaque reduction assay; format: toxicity; conditions: Vero cells infected with HSV-1 29-R, read-out: Ratio CC50/IC50; how it was run: as §2
Human alphaherpesvirus 2 = assay: Antiviral activity against Herpes simplex virus 2-333 infected in African green monkey Vero cells assessed as inhibition of viral replication after 48 hrs by naphthol blue-black staining-based plaque reduction assay; format: functional, organism-based; conditions: Human alphaherpesvirus 2, 333, Vero; how it was run: as §1
[6] = Selectivity index, ratio of Cytotoxicity against African green monkey Vero cells assessed as reduction in cell viability after 48 hrs by SRB assay to Antiviral activity against Herpes simplex virus 2-333 infected in African green monkey Vero cells assessed as inhibition of viral replication after 48 hrs by naphthol blue-black staining-based plaque reduction assay; format: toxicity; conditions: Vero cells infected with HSV-2 333, read-out: Ratio CC50/IC50; how it was run: as §2
A549 = assay: Cytotoxicity against human A549 cells assessed as inhibition of cell viability after 48 hrs by SRB assay; format: functional, cell-based; conditions: A549, 48 h
HCT-8 = assay: Cytotoxicity against human HCT8 cells assessed as inhibition of cell viability after 48 hrs by SRB assay; format: functional, cell-based; conditions: HCT-8, 48 h
How it was run: (§3)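 Cells seeded at 2.5 × 10^4 per well and exposed to a concentration range for 48 h, then SRB total-protein stain. PC3 grown in phenol-red-free DMEM with 1% glutamine; LNCaP in phenol-red-free RPMI 1640 with glutamine and non-essential amino acids. HCT-8 and H460 in RPMI 1640. MRC-5 (plus glutamine and non-essential amino acids) and primary gingival fibroblasts in DMEM. All media had 10% FBS, 37 °C, 5% CO2. Paclitaxel was the reference. IC50 versus untreated controls by nonlinear regression, three independent experiments.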

LNCaP = assay: Cytotoxicity against human LNCAP cells assessed as inhibition of cell viability after 48 hrs by SRB assay; format: functional, cell-based; how it was run: as §3
PC-3 = assay: Cytotoxicity against human PC3 cells assessed as inhibition of cell viability after 48 hrs by SRB assay; format: functional, cell-based; conditions: PC-3, 48 h; how it was run: as §3
NCI-H460 = assay: Cytotoxicity against human H460 cells assessed as inhibition of cell viability after 48 hrs by SRB assay; format: functional, cell-based; conditions: NCI-H460, 48 h; how it was run: as §3
MRC5 = assay: Cytotoxicity against human MRC5 cells assessed as inhibition of cell viability after 48 hrs by SRB assay; format: cell-based; conditions: MRC5, 48 h; how it was run: as §3
[7] = Cytotoxicity against human HGF cells assessed as inhibition of cell viability after 48 hrs by SRB assay; format: cell-based; how it was run: as §3
[8] = Inhibition of porcine cortex Na+/K+-ATPase alpha1/2/3 subunit using ATP as substrate preincubated for 30 mins followed by substrate addition and measured after 30 mins by malachite green reagent-based assay; design: species or system Sus scrofa

| Structure (SMILES) | CC50 at 48 h [1] | IC50 (Human alphaherpesvirus 1 [2]) | selectivity ratio at 48 h [3] | IC50 (Human alphaherpesvirus 1 [4]) | selectivity ratio at 48 h [5] | IC50 (Human alphaherpesvirus 2) | selectivity ratio at 48 h [6] | IC50 (A549) | IC50 (HCT-8) | IC50 (LNCaP) | IC50 (PC-3) | IC50 (NCI-H460) | IC50 (MRC5) | IC50 [7] | IC50 [8] |
| --- | --- | --- | --- | --- | --- | --- | --- | --- | --- | --- | --- | --- | --- | --- | --- |
| C[C@]12CC[C@H](n3cc(CO[C@@H]4O[C@H](CO)[C@@H](O[C@H]5O[C@H](CO)[C@@H](O)[C@H](O)[C@H]5O)[C@H](O)[C@H]4O)nn3)C[C@H]1CC[C@@H]1[C@@H]2CC[C@]2(C)[C@@H](C3=CC(=O)OC3)CC[C@]12O | 147 µM | 4.29 µM | 34.3 | 3.24 µM | 45.4 | 4.18 µM | 35.2 | 2.86 µM | 5.43 µM | 5.24 µM | 2.74 µM | – | – | – | – |
| C[C@]12CC[C@H](NC(=O)CCl)C[C@H]1CC[C@@H]1[C@@H]2CC[C@]2(C)[C@@H](C3=CC(=O)OC3)CC[C@]12O | 84 µM | 0.69 µM | 122 | 0.34 µM | 247 | 1.37 µM | 61.3 | 1.17 µM | 1.45 µM | 1.96 µM | 1.92 µM | – | – | – | – |
| C[C@@H](O)[C@H](O)[C@@H](O)CCN[C@H]1CC[C@@]2(C)[C@H](CC[C@@H]3[C@@H]2CC[C@]2(C)[C@@H](C4=CC(=O)OC4)CC[C@]32O)C1 | > 300 µM | 1.46 µM | > 206 | 3.23 µM | > 92.9 | 1.27 µM | > 236 | 0.68 µM | 1.25 µM | 2.46 µM | 1.22 µM | 0.37 µM | 0.55 µM | 2.55 µM | 2.04 µM |
| CC(=O)OC[C@H]1O[C@H](OCc2cn([C@H]3CC[C@@]4(C)[C@H](CC[C@@H]5[C@@H]4CC[C@]4(C)[C@@H](C6=CC(=O)OC6)CC[C@]54O)C3)nn2)[C@@H](OC(C)=O)[C@@H](OC(C)=O)[C@@H]1OC(C)=O | 393 µM | 10.1 µM | 39 | 6.01 µM | 65.4 | 4.55 µM | 86.4 | 1.57 µM | 1.9 µM | 3.13 µM | 2.92 µM | 1.59 µM | – | – | 4.46 µM |
| C[C@]12CC[C@H](NC(=O)CNc3ccc(C#N)cc3)C[C@H]1CC[C@@H]1[C@@H]2CC[C@]2(C)[C@@H](C3=CC(=O)OC3)CC[C@]12O | > 300 µM | 0.6 µM | > 500 | 0.42 µM | > 714 | 1 µM | > 300 | 0.54 µM | 1.25 µM | 2.08 µM | 0.91 µM | 0.25 µM | 1.06 µM | 2.09 µM | 4.16 µM |
| C[C@]12CC[C@H](n3cc(CO[C@H]4O[C@H](CO)[C@@H](O)[C@H](O)[C@@H]4O)nn3)C[C@H]1CC[C@@H]1[C@@H]2CC[C@]2(C)[C@@H](C3=CC(=O)OC3)CC[C@]12O | > 300 µM | 0.55 µM | > 546 | 0.37 µM | > 811 | 0.41 µM | > 732 | 0.58 µM | 1.02 µM | 1.66 µM | 0.58 µM | 0.24 µM | 0.36 µM | 1.41 µM | 5.47 µM |
| C[C@]12CC[C@H](NC(=O)CN3CCC(c4ccccc4)CC3)C[C@H]1CC[C@@H]1[C@@H]2CC[C@]2(C)[C@@H](C3=CC(=O)OC3)CC[C@]12O | 112 µM | 0.44 µM | 254 | 0.2 µM | 560 | 0.49 µM | 228 | 1.43 µM | 0.3 µM | 1.72 µM | 0.7 µM | 0.32 µM | – | – | 6.59 µM |
| C[C@]12CC[C@H](NC(=O)CNc3ccc(Cl)cc3)C[C@H]1CC[C@@H]1[C@@H]2CC[C@]2(C)[C@@H](C3=CC(=O)OC3)CC[C@]12O | 314 µM | 1.51 µM | 208 | 1.8 µM | 174 | 1.4 µM | 224 | 1.38 µM | 1.68 µM | 1.28 µM | 1.18 µM | 1.14 µM | – | – | 10.8 µM |
| C[C@]12CC[C@H](O)C[C@H]1CC[C@@H]1[C@@H]2CC[C@]2(C)[C@@H](C3=CC(=O)OC3)CC[C@]12O [DIGITOXIGENIN] | 27.5 µM | 1.09 µM | 25.3 | 1.02 µM | 27 | 3.23 µM | 8.53 | 1.68 µM | 2.48 µM | 3.7 µM | 2.41 µM | 0.92 µM | 1.16 µM | 1.47 µM | – |
| CC(=O)O[C@H]1C(=O)[C@@]2(C)[C@H]([C@H](OC(=O)c3ccccc3)[C@]3(O)C[C@H](OC(=O)[C@H](O)[C@@H](NC(=O)c4ccccc4)c4ccccc4)C(C)=C1C3(C)C)[C@]1(OC(C)=O)CO[C@@H]1C[C@@H]2O [PACLITAXEL] | – | – | – | – | – | – | – | 0.11 µM | 0.17 µM | 21 µM | 0.67 µM | 0.08 µM | > 200 µM | > 200 µM | – |
